Columns and labels:
[1] = Selectivity index, ratio of CC50 for human ARPE-19 cells to EC50 for VZV infected human ARPE-19 cells; assay type: toxicity; conditions: VZV infected ARPE-19 cells, read-out: Selectivity Index
[2] = system: Human alphaherpesvirus 3; test: Antiviral activity against VZV infected HFF cells assessed as reduction in viral replication; assay type: functional, organism-based; conditions: Human alphaherpesvirus 3, HFF
[3] = system: HFF; test: Cytotoxicity against HFF cells assessed as cell growth inhibition upto 200 uM; assay type: toxicity, cell-based; conditions: human
[4] = Selectivity index, ratio of CC50 for HFF cells to EC50 for VZV infected HFF cells; assay type: toxicity; conditions: human, read-out: Selectivity Index
[5] = Drug concentration in BALB/c mouse plasma at 11.4 mg/kg, po via gavage measured after 20 mins by LC-MS/MS analysis; assay type: ADME, organism-based
How it was run: (§1)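 BALB/c mice of both sexes (N = 15 per sex per group) received a single oral gavage dose: 11.4 mg/kg L-BHDU or an equimolar 22.5 mg/kg of the POM prodrug, in Cremophor–DMSO–saline (1:1:8). Three mice per group were bled by cardiac puncture under isoflurane at 20, 40, 60 and 120 min into heparin. Plasma (AZT internal standard, 20 ng/mL) was methanol-precipitated and L-BHDU quantified by LC-MS/MS (negative ESI).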

[6] = Drug concentration in BALB/c mouse plasma at 11.4 mg/kg, po via gavage measured after 40 mins by LC-MS/MS analysis; assay type: ADME, organism-based; how it was run: as §1
[7] = Drug concentration in BALB/c mouse plasma at 11.4 mg/kg, po via gavage measured after 60 mins by LC-MS/MS analysis; assay type: ADME, organism-based; how it was run: as §1
[8] = system: Human alphaherpesvirus 3; test: Antiviral activity against VZV expressing ORF57-TS mutant infected human ARPE-19 cells assessed as reduction in viral replication treated for 72 hrs by bioluminescence imaging analysis; assay type: functional, organism-based; conditions: Human alphaherpesvirus 3, ARPE-19, 72 h
[9] = system: Human alphaherpesvirus 3; test: Antiviral activity against VZV infected human ARPE-19 cells assessed as reduction in viral replication treated for 72 hrs by bioluminescence imaging analysis; assay type: functional, organism-based; conditions: Human alphaherpesvirus 3, ARPE-19, 72 h
[10] = Cytotoxicity against human ARPE-19 cells assessed as reduction in cell viability treated for 72 hrs by neutral red assay; assay type: toxicity, cell-based
How it was run: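 ARPE-19 cells (DMEM, 10% heat-inactivated FBS, penicillin-streptomycin, amphotericin B; used within 30 passages) seeded 3 d, then exposed 72 h to a concentration range, higher than in antiviral runs, under the same conditions. Viability read by neutral red dye uptake; staurosporine as cell-death control. […] DMSO stocks diluted in DMSO and/or medium.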

[11] = system: Human alphaherpesvirus 3; test: Antiviral activity against VZV expressing ORF57-Luc infected human ARPE-19 cells assessed as reduction in viral replication treated for 72 hrs by bioluminescence imaging analysis; assay type: functional, organism-based; conditions: Human alphaherpesvirus 3, ARPE-19, 72 h
[12] = system: Human alphaherpesvirus 3; test: Antiviral activity against VZV expressing ORF57-TK mutant infected human ARPE-19 cells assessed as reduction in viral replication treated for 72 hrs by bioluminescence imaging analysis; assay type: functional, organism-based; conditions: Human alphaherpesvirus 3, ARPE-19, 72 h
[13] = system: Human alphaherpesvirus 3; test: Antiviral activity against VZV expressing ORF57-TKTS mutant infected human ARPE-19 cells assessed as reduction in viral replication treated for 72 hrs by bioluminescence imaging analysis; assay type: functional, organism-based; conditions: Human alphaherpesvirus 3, ARPE-19, 72 h
[14] = Stability of compound in gastric juice; assay type: ADME; conditions: simulated gi fluid
[15] = Stability of compound in intestinal juice; assay type: ADME; conditions: simulated gi fluid
[16] = Prodrug conversion in mouse liver homogenate assessed as concentration of L-BHDU formation at 0.3 ug/ml measured immediately by LC-MS/MS analysis; assay type: ADME, tissue-based; conditions: dose 0.3 µg/ml
How it was run: (§2)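 Liver homogenate from untreated BALB/c mice was spiked with prodrug at 0.3 μg/mL, with azidothymidine internal standard at 20 ng/mL final, and incubated at 37 °C. Reactions were stopped with 2 volumes of methanol at 0, 2, 4, 10, 30 and 60 min. Supernatants were dried and reconstituted in 50% methanol. Prodrug, L-BHDU and L-BHDU-MP were quantified by LC-MS/MS against calibration curves.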

[17] = Prodrug conversion in mouse liver homogenate assessed as concentration of L-BHDU formation at 0.3 ug/ml measured after 2 mins by LC-MS/MS analysis; assay type: ADME, tissue-based; conditions: dose 0.3 µg/ml; how it was run: as §2
[18] = Prodrug conversion in mouse liver homogenate assessed as concentration of L-BHDU formation at 0.3 ug/ml measured after 4 mins by LC-MS/MS analysis; assay type: ADME, tissue-based; conditions: dose 0.3 µg/ml; how it was run: as §2
[19] = Prodrug conversion in mouse liver homogenate assessed as concentration of L-BHDU formation at 0.3 ug/ml measured after 10 mins by LC-MS/MS analysis; assay type: ADME, tissue-based; conditions: dose 0.3 µg/ml; how it was run: as §2
[20] = Prodrug conversion in mouse liver homogenate assessed as concentration of L-BHDU formation at 0.3 ug/ml measured after 30 mins by LC-MS/MS analysis; assay type: ADME, tissue-based; conditions: 0.5 h, dose 0.3 µg/ml; how it was run: as §2
[21] = Prodrug conversion in mouse liver homogenate assessed as concentration of L-BHDU formation at 0.3 ug/ml measured after 60 mins by LC-MS/MS analysis; assay type: ADME, tissue-based; conditions: in vitro, 1 h; how it was run: as §2
[22] = Stability in mouse liver homogenate assessed as compound remaining at 0.3 ug/ml measured immediately by LC-MS/MS analysis; assay type: ADME, tissue-based; conditions: tissue homogenate, dose 0.3 µg/ml; how it was run: as §2
[23] = Stability in mouse liver homogenate assessed as compound remaining at 0.3 ug/ml measured after 2 mins by LC-MS/MS analysis; assay type: ADME, tissue-based; conditions: tissue homogenate, dose 0.3 µg/ml; how it was run: as §2
[24] = Stability in mouse liver homogenate assessed as compound remaining at 0.3 ug/ml measured after 4 mins by LC-MS/MS analysis; assay type: ADME, tissue-based; conditions: tissue homogenate, dose 0.3 µg/ml; how it was run: as §2
[25] = Stability in mouse liver homogenate assessed as compound remaining at 0.3 ug/ml measured after 10 mins by LC-MS/MS analysis; assay type: ADME, tissue-based; conditions: tissue homogenate, dose 0.3 µg/ml; how it was run: as §2
[26] = Stability in mouse liver homogenate assessed as compound remaining at 0.3 ug/ml measured after 30 mins by LC-MS/MS analysis; assay type: ADME, tissue-based; conditions: tissue homogenate, 0.5 h, dose 0.3 µg/ml; how it was run: as §2
[27] = Prodrug conversion in BALB/c mouse assessed as concentration of L-BHDU formation at 22.5 mg/kg, po via gavage measured immediately by LC-MS/MS analysis; assay type: ADME, organism-based; conditions: in vivo
[28] = Prodrug conversion in BALB/c mouse assessed as concentration of L-BHDU formation at 22.5 mg/kg, po via gavage measured after 20 mins by LC-MS/MS analysis; assay type: ADME, organism-based; conditions: in vivo; how it was run: as §1
[29] = Prodrug conversion in BALB/c mouse assessed as concentration of L-BHDU formation at 22.5 mg/kg, po via gavage measured after 40 mins by LC-MS/MS analysis; assay type: ADME, organism-based; conditions: in vivo; how it was run: as §1
[30] = Prodrug conversion in BALB/c mouse assessed as concentration of L-BHDU formation at 22.5 mg/kg, po via gavage measured after 60 mins by LC-MS/MS analysis; assay type: ADME, organism-based; conditions: in vivo, 1 h; how it was run: as §1
[31] = Prodrug conversion in BALB/c mouse assessed as concentration of L-BHDU formation at 22.5 mg/kg, po via gavage measured after 120 mins by LC-MS/MS analysis; assay type: ADME, organism-based; conditions: in vivo, 2 h; how it was run: as §1
[32] = Prodrug conversion in BALB/c mouse assessed as AUC of L-BHDU at 22.5 mg/kg, po via gavage measured upto 120 mins by LC-MS/MS analysis; assay type: ADME, organism-based; design: time < 120 min, dose 22.5 mg/kg, route po; conditions: in vivo, 2 h; how it was run: as §1
[33] = Prodrug conversion in BALB/c mouse assessed as Tmax of L-BHDU at 22.5 mg/kg, po via gavage measured upto 120 mins by LC-MS/MS analysis; assay type: ADME, organism-based; conditions: in vivo, 2 h; how it was run: as §1
[34] = Prodrug conversion in BALB/c mouse assessed as Cmax of L-BHDU at 22.5 mg/kg, po via gavage measured upto 120 mins by LC-MS/MS analysis; assay type: ADME, organism-based; design: dose 22.5 mg/kg, time < 120 min, route po; conditions: in vivo, 2 h; how it was run: as §1
[35] = Cytotoxicity against HFF cells assessed as reduction in cell viability; assay type: toxicity, cell-based; conditions: human

CC(C)(N)C(=O)OC[C@H]1OC[C@@H](n2cc(/C=C/Br)c(=O)[nH]c2=O)O1
selectivity ratio [1]: > 2600

CC(C)[C@H](N)C(=O)OC[C@H]1OC[C@@H](n2cc(/C=C/Br)c(=O)[nH]c2=O)O1
selectivity ratio [1]: > 709

CC(C)C[C@H](N)C(=O)OC[C@H]1OC[C@@H](n2cc(/C=C/Br)c(=O)[nH]c2=O)O1
selectivity ratio [1]: > 2420

NCC(=O)OC[C@H]1OC[C@@H](n2cc(/C=C/Br)c(=O)[nH]c2=O)O1
selectivity ratio [1]: > 2130

NC(=O)CC[C@H](N)C(=O)OC[C@H]1OC[C@@H](n2cc(/C=C/Br)c(=O)[nH]c2=O)O1
selectivity ratio [1]: > 794

O=c1[nH]c(=O)n([C@@H]2CO[C@H](CO)O2)cc1/C=C/Br
EC50 [2]: 250 nM
Activity [3]: Non-Toxic
selectivity ratio [4]: > 909
selectivity ratio [1]: > 3880
concentration at 20 min [5]: 5620 ng/mL
concentration at 40 min [6]: 4500 ng/mL
concentration at 1 h [7]: 6180 ng/mL

CC(C)C(=O)OCOP(=O)(OCOC(=O)C(C)C)OC[C@H]1OC[C@@H](n2cc(/C=C/Br)c(=O)[nH]c2=O)O1
EC50 [8]: 8 nM
EC50 [9]: 34 nM
CC50 at 72 h [10]: > 100 µM
selectivity ratio [1]: > 2920
EC50 [11]: 40 nM
EC50 [12]: > 2000 nM
EC50 [13]: > 2000 nM

CC[C@H](C)[C@H](N)C(=O)OC[C@H]1OC[C@@H](n2cc(/C=C/Br)c(=O)[nH]c2=O)O1
selectivity ratio [1]: > 1520

N[C@@H](Cc1ccc(O)cc1)C(=O)OC[C@H]1OC[C@@H](n2cc(/C=C/Br)c(=O)[nH]c2=O)O1
selectivity ratio [1]: > 826

CCCCCCCCCCCCCCCCCCOCCOP(=O)(OC[C@H]1OC[C@@H](n2cc(/C=C/Br)c(=O)[nH]c2=O)O1)Oc1ccccc1 (stereo not given in full)
EC50 [8]: 1 nM
EC50 [9]: 100 nM
CC50 at 72 h [10]: 33.9 µM
selectivity ratio [1]: 339
EC50 [11]: 820 nM
EC50 [12]: > 2000 nM
EC50 [13]: > 2000 nM

C[C@@H](N)C(=O)OC[C@H]1OC[C@@H](n2cc(/C=C/Br)c(=O)[nH]c2=O)O1
selectivity ratio [1]: > 2960

N[C@@H](Cc1c[nH]c2ccccc12)C(=O)OC[C@H]1OC[C@@H](n2cc(/C=C/Br)c(=O)[nH]c2=O)O1
selectivity ratio [1]: > 1550

CC(C)(C)C(=O)OCOP(=O)(OCOC(=O)C(C)(C)C)OC[C@H]1OC[C@@H](n2cc(/C=C/Br)c(=O)[nH]c2=O)O1
EC50 [8]: 1 nM
selectivity ratio [1]: > 2810
Stability [14]: Stable
Stability [15]: Stable
Drug metabolism [16]: 0.016 µg/mL
Drug metabolism [17]: 0.055 µg/mL
Drug metabolism [18]: 0.142 µg/mL
Drug metabolism [19]: 0.359 µg/mL
Drug metabolism [20]: 1.385 µg/mL
Drug metabolism [21]: 1.961 µg/mL
Stability [22]: 0.599 µg/mL
Stability [23]: 3.094 µg/mL
Stability [24]: 4.569 µg/mL
Stability [25]: 4.488 µg/mL
Stability [26]: 3.777 µg/mL
Drug metabolism [27]: 0 µg/mL
Drug metabolism [28]: 8.69 µg/mL
Drug metabolism [29]: 14.044 µg/mL
Drug metabolism [30]: 13.543 µg/mL
Drug metabolism [31]: 10.608 µg/mL
AUC [32]: 1680 µg·min/mL
Tmax [33]: 40 min
Cmax [34]: 10.6 µg/mL

CCCCCCCCCCCCCCCCOCCCOP(=O)(OC[C@H]1OC[C@@H](n2cc(/C=C/Br)c(=O)[nH]c2=O)O1)Oc1ccccc1 (stereo not given in full)
EC50 [9]: 526 nM
CC50 at 72 h [10]: 18.5 µM
selectivity ratio [1]: 35

O=C(OC[C@H]1OC[C@@H](n2cc(/C=C/Br)c(=O)[nH]c2=O)O1)[C@@H]1CCCN1
selectivity ratio [1]: > 1930

CC(C)[C@@H](N)C(=O)OC[C@H]1OC[C@@H](n2cc(/C=C/Br)c(=O)[nH]c2=O)O1
CC50 [35]: > 200 µM
selectivity ratio [1]: > 3320

N[C@H](Cc1ccccc1)C(=O)OC[C@H]1OC[C@@H](n2cc(/C=C/Br)c(=O)[nH]c2=O)O1
selectivity ratio [1]: > 3480

From ChEMBL document CHEMBL5338764, “Prodrug Strategies for the Development of β-l-5-((E)-2-Bromovinyl)-1-((2S,4S)-2-(hydroxymethyl)-1,3-(dioxolane-4-yl))uracil (l-BHDU) against Varicella Zoster Virus (VZV)” (J Med Chem, 2023)
